The text below walks through data of ChEMBL document CHEMBL4699498 (J Med Chem, 2020).

Molecules are shown by their SMILES. Calls of active or inactive are those of the source. No cut-off for these calls is given here.

The target in data set [1] is T1, Protein cereblon/Poly [ADP-ribose] polymerase 1 (Homo sapiens, UniProt P09874+Q96SW2). The experiment in a line: Protac activity at CRBN/PARP1 in human MDA-MB-436 cells assessed as induction of PARP1 degradation at 10 nM incubated for 24 hrs by Western blot analysis relative to control. The class given is cell-based. A digest of the protocol: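 MDA-MB-436 cells (RPMI-1640, 10% FBS) seeded 24 h, then exposed to compound at 1, 10, 100 and 1000 nM for 24 h. Lysates in RIPA with protease inhibitors, 20-30 µg protein by SDS-PAGE, PARP1 immunoblot with β-tubulin loading control; PARP1/β-tubulin ratio normalized to DMSO control set at 100.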
T1 sequence (P09874 2-1014 limits assumed): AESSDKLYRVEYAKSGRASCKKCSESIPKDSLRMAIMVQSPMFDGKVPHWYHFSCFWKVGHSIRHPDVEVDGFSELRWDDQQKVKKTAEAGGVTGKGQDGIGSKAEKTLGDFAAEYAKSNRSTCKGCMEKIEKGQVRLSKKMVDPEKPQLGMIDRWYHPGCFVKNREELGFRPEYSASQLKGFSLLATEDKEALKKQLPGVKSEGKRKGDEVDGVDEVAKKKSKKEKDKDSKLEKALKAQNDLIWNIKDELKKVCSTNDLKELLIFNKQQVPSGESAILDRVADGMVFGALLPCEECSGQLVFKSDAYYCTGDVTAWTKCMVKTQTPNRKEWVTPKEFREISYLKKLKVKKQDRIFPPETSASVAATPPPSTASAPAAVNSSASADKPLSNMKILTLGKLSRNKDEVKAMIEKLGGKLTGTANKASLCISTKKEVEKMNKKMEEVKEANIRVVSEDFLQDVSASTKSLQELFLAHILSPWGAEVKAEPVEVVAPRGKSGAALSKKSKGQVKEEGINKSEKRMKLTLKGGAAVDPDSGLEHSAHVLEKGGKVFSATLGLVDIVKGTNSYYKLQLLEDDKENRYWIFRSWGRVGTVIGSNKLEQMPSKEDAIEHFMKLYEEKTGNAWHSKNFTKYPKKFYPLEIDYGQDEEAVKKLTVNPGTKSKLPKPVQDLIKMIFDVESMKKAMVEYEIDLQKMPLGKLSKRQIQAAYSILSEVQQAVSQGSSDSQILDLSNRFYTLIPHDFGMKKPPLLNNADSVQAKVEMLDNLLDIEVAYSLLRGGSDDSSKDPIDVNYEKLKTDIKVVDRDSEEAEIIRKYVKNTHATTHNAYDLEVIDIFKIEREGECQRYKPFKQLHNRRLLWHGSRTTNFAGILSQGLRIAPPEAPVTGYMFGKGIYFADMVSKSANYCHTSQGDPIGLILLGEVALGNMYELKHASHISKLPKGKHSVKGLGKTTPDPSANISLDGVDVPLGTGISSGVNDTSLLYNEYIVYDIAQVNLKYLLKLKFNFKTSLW
T1 sequence (Q96SW2 whole entry partner): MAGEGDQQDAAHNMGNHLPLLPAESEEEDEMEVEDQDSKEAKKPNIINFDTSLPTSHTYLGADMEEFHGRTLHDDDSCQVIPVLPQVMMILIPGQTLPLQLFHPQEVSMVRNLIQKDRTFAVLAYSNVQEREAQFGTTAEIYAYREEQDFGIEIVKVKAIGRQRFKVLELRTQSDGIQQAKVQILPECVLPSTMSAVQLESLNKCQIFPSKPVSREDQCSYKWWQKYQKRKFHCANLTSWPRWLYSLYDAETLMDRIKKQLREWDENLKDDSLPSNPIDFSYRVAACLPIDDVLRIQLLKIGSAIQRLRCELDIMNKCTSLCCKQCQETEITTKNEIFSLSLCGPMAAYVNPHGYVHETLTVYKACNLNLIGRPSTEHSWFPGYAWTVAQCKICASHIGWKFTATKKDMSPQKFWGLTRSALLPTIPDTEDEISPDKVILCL
On the technique in general: Immunoblotting shows a protein as a band on a membrane.

For data set [2], the target named is T1, Protein cereblon/Poly [ADP-ribose] polymerase 1. The experiment in a line: Protac activity at CRBN/PARP1 in human MDA-MB-436 cells assessed as induction of PARP1 degradation at 30 nM measured within 1 hr by Western blot analysis. The class given is cell-based. As to conditions: time hrs <=1. A digest of the protocol:
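Time course at 30 nM in MDA-MB-436 or SW620 cells; PARP1 immunoblotted at successive time points, β-tubulin as loading control.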

Data set [3] has the same target. The experiment in a line: Protac activity at CRBN/PARP1 in human MDA-MB-231 cells assessed as induction of PARP1 degradation at 30 nM incubated for 1 to 24 hrs by Western blot analysis. The class given is cell-based. The settings on record: time hrs 1-24.
Data set [4] in a line: Acute toxicity in Balb/c mouse assessed as weight loss at 25 to 50 mg/kg, ip administered 5 times a week for 3 weeks. The class given is organism-based. As to conditions: in vivo, 504 h, dose 25-50 mg/kg. A digest of the protocol:
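Male BALB/c nude mice (5–6 weeks) received 5×10^6 Capan-1 cells s.c. in the right armpit. At a mean tumour volume of about 150 mm³, mice were randomised by tumour volume and body weight, 6 per group. Dosing was i.p. in 5% DMSO/20% PEG400/10% Cremophor EL/65% saline, once daily five times per week for 3 weeks. Body weight was measured 2–3 times weekly.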

In data set [5] the test system is SW-620. Kind of data set: Potentiation of TMZ induced antitumor activity against SW-620 cells xenografted in Balb/c mouse assessed as tumor growth suppression at 10 mg/kg, po qd administered for 5 days. The class given is functional, organism-based. As to conditions: time 5.0 day. A digest of the protocol: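 Male BALB/c nude mice carried SW620 xenografts (6×10^6 cells s.c.), randomized at ~150 mm³ (6 per group). TMZ 50 mg/kg was given orally once daily on days 0-4, 45 min after the partner drug. Partners were 5 or 10 mg/kg intraperitoneally or 10 mg/kg by oral gavage, daily for 5 days. Vehicle was 5% DMSO/20% PEG400/10% Cremophor EL/65% saline. Tumor volume and body weight were recorded 2-3 times weekly.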

Data set [6] concerns CAPAN-1. The experiment in a line: Potentiation of cisplatin induced antitumor activity against CAPAN-1 cells xenografted in Balb/c mouse at 50 mg/kg, ip qd administered for 5 days measured on day 16. As to conditions: time 16.0 day. The class given is functional, organism-based. A digest of the protocol:
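Male BALB/c nude mice carried Capan-1 xenografts (5×10^6 cells s.c.), randomized at ~150 mm³ (6 per group). Treatment was 25 or 50 mg/kg intraperitoneally or 100 mg/kg by oral gavage, once daily on days 0-4. Cisplatin 6 mg/kg in saline was given intraperitoneally on day 2, 45 min after the partner drug. Tumor volume and body weight were measured 2-3 times weekly.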

The target of data set [7] is T1, Protein cereblon/Poly [ADP-ribose] polymerase 1. The experiment in a line: Protac activity at CRBN/PARP1 in human MDA-MB-436 cells assessed as induction of PARP1 degradation at 30 nM incubated for 24 hrs in presence of proteasome inhibitor carfilzomib by Western blot analysis.

`O=C(CCCCCCCCCCC(=O)N1CCN(C(=O)c2cc(Cc3n[nH]c(=O)c4ccccc34)ccc2F)CC1)NCCNc1cccc2c1C(=O)N(C1CCC(=O)NC1=O)C2=O` (configuration not stated): the Activity in data set [1] was above 99%; in data set [4], “Non-Toxic”. Moreover, the outcome in data set [2], in data set [3], in data set [5] and in data set [6] was Active. For the same compound, in data set [7], the result was inactive.
